Measured values pooled from the literature.
Each line is one published result; the experiments were not run side by side.
PDE4D: 3',5'-cyclic-AMP phosphodiesterase 4D (PDE4D, Homo sapiens, UniProt Q08499)
MTNR1B: Melatonin receptor type 1B (MTNR1B, Homo sapiens, UniProt P49286)

CC[C@H](C)[C@@H]1NC(=O)[C@@H]2CSSC[C@H](NC(=O)[C@@H](NC(=O)CN)[C@@H](C)O)C(=O)N[C@@H](CC(N)=O)C(=O)N[C@@H]([C@@H](C)O)C(=O)N3CCC[C@H]3C(=O)NCC(=O)N[C@H]3CSSC[C@H](NC(=O)[C@H](CCSC)NC(=O)[C@H](CC(C)C)NC(=O)[C@H](CCCNC(=N)N)NC(=O)CNC(=O)CNC(=O)[C@H](CC(=O)O)NC1=O)C(=O)NCC(=O)N[C@@H](CCC(=O)O)C(=O)N[C@@H]([C@@H](C)O)C(=O)N[C@H](C(=O)N[C@H](C(=O)NCC(=O)O)C(C)C)CSSC[C@H](NC(=O)[C@H]([C@@H](C)O)NC3=O)C(=O)N[C@@H](CO)C(=O)N[C@@H](Cc1c[nH]c3ccccc13)C(=O)N1CCC[C@H]1C(=O)N[C@@H](C(C)C)C(=O)N2 — kon (Prothrombin (F2, Homo sapiens, UniProt P00734); binding, SPR): 1000 to 10000 M⁻¹ s⁻¹
O=C(O)c1cc(O)c2c(c1)C(=O)c1cccc(O)c1C2=O — inhibition (PDE4D; enzyme activity, inhibitor, radiometric; 50 µM): 9.01%
COc1ccc2[nH]cc(CCNC(=O)CI)c2c1 — Emax (MTNR1B; GTPγS binding, agonist, radiometric; cell membranes): 123%
c1ccc(C(NCCNC(c2ccccc2)c2ccccc2)c2ccccc2)cc1 — inhibition (Phospholipase A2, major isoenzyme (PLA2G1B, Sus scrofa, UniProt P00592); cell-free assay, inhibitor; 10 µM): 4%
Cc1nn(C)cc1-c1nc2c(N3CCN(Cc4ccc(Cl)cc4)CC3)c(Cl)cnc2[nH]1 — remaining binding (Calcium/calmodulin-dependent protein kinase type 1G (CAMK1G, Homo sapiens, UniProt Q96NX5); binding, competition with immobilised ligand; 1 µM): 100%
CC1(C)[C@@H](O[C@H]2O[C@H](C(=O)O)[C@@H](O)[C@H](O)[C@H]2O[C@@H]2O[C@H](C(=O)O)[C@@H](O)[C@H](O)[C@H]2O)CC[C@]2(C)[C@H]3C(=O)C=C4[C@@H]5C[C@@](C)(C(=O)O)CC[C@]5(C)CC[C@@]4(C)[C@]3(C)CC[C@@H]12 — inhibition (PDE4D; enzyme activity, inhibitor, radiometric; 50 µM): 10.9%
Nc1ncc(-c2nc(N3CCOCC3)nc(N3CCOCC3)n2)c(C(F)F)n1 — remaining activity (PDE4D; enzyme activity, inhibitor; 10 µM): 75%
C=C(C)[C@@H]1CC=C2C(=CC[C@]3(C)[C@@H]([C@@H](CCC=C(C)C)C(=O)O)[C@H](O)C[C@@]23C)[C@@]1(C)CCC(=O)O — inhibition (PDE4D; enzyme activity, inhibitor, radiometric; 50 µM): 51.7%
CCN(CC)CCCC[C@H](NC(=O)[C@H](CC(C)C)NC(=O)[C@H](C)NC(=O)[C@H](Cc1ccccc1)NC(=O)c1ccc(C(C)(C)C)cc1)C(=O)N[C@@H](CO)C(=O)OC — ΔTm (Bromodomain adjacent to zinc finger domain protein 1A (BAZ1A, Homo sapiens, UniProt Q9NRL2); thermal stability, DSF; 25 µM): -1.44 °C
COc1ncccc1-c1cnn2ccc(N3CCN(C(=O)OC(C)C)CC3)nc12 — remaining binding (Mitogen-activated protein kinase 7 (MAPK7, Homo sapiens, UniProt Q13164); binding, competition with immobilised ligand; 1 µM): 100%
CC1(C)[C@@H](O)CC[C@]2(C)[C@H]3C(=O)C=C4[C@@H]5C[C@@](C)(C(=O)O)CC[C@]5(C)CC[C@@]4(C)[C@]3(C)CC[C@@H]12 — inhibition (PDE4D; enzyme activity, inhibitor, radiometric; 50 µM): 42.4%
COc1ccc2cccc(C(CO)CNC(=O)CF)c2c1 (stereo not drawn) — Emax (MTNR1B; β-arrestin recruitment, agonist; MT2; 90 min): 101%
